Results published in ChEMBL document CHEMBL1275595, “Antimicrobial activity of a halocidin-derived peptide resistant to attacks by proteases” (2010).
In brackets after ≈: the same amount, converted by molar mass. Activity calls are given as the source filed them. No cut-off for these calls is given here. Bridge positions count the residues as written; N and C are the ends. Peptide text beside a SMILES is read from it. I, II: the chains in the order shown.

Columns and labels:
Staphylococcus aureus [1] = assay: Antimicrobial activity against methicillin-resistant Staphylococcus aureus CCARM 3696 after 18 hrs by broth dilution method; assay type: functional; conditions: CCARM 3696, 18 h
How it was run: (§1)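 Broth dilution per CLSI. Bacteria were grown overnight to stationary phase in Mueller-Hinton broth and diluted in fresh MHB to 2 × 10^5 CFU/ml. Stocks at 640 μg/ml in 0.01% acetic acid were 2-fold serially diluted to 10 μg/ml, and 11 μl was added to 100 μl of bacteria. After 18 h at 37°C, MIC was the lowest concentration with no visible turbidity. Run in triplicate.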

Bacillus subtilis = assay: Antimicrobial activity against Bacillus subtilis KCTC 2213 after 18 hrs by broth dilution method; assay type: functional; conditions: KCTC 2213, 18 h
How it was run: (§2)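 Broth microdilution following CLSI recommendations. Bacteria were grown overnight to stationary phase in Mueller-Hinton broth, then diluted in fresh MHB to 2 × 10^5 CFU/ml. Peptide or antibiotic stocks of 640 μg/ml in 0.01% acetic acid were serially 2-fold diluted to 10 μg/ml, and each was added to the bacterial suspension at 11 μl per 100 μl. Plates were incubated 18 h at 37°C. MIC was taken as the lowest concentration giving no visible turbidity, in triplicate.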

Micrococcus luteus = assay: Antimicrobial activity against Micrococcus luteus KCTC 9341 after 18 hrs by broth dilution method; assay type: functional; conditions: KCTC 9341, 18 h; how it was run: as §2
Enterococcus faecium = assay: Antimicrobial activity against vancomycin-resistant Enterococcus faecium CCARM 5028 after 18 hrs by broth dilution method; assay type: functional; conditions: CCARM 5028, 18 h; how it was run: as §1
Listeria monocytogenes = assay: Antimicrobial activity against Listeria monocytogenes KCTC 19111 after 18 hrs by broth dilution method; assay type: functional; conditions: KCTC 19111, 18 h; how it was run: as §2
Pseudomonas aeruginosa = assay: Antimicrobial activity against multidrug-resistant Pseudomonas aeruginosa CCARM 2161 after 18 hrs by broth dilution method; assay type: functional; conditions: CCARM 2161, 18 h; how it was run: as §1
Escherichia coli = assay: Antimicrobial activity against Escherichia coli KCTC 1039 after 18 hrs by broth dilution method; assay type: functional; conditions: KCTC 1039, 18 h; how it was run: as §2
Klebsiella oxytoca = assay: Antimicrobial activity against Klebsiella oxytoca KCTC 1686 after 18 hrs by broth dilution method; assay type: functional; conditions: KCTC 1686, 18 h; how it was run: as §2
Citrobacter freundii = assay: Antimicrobial activity against Citrobacter freundii KCTC 2359 after 18 hrs by broth dilution method; assay type: functional; conditions: KCTC 2359, 18 h; how it was run: as §2
Salmonella enterica = assay: Antimicrobial activity against Salmonella enterica KCTC 2930 after 18 hrs by broth dilution method; assay type: functional; conditions: KCTC 2930, 18 h; how it was run: as §2
Staphylococcus aureus [2] = assay: Antimicrobial activity against methicillin-resistant Staphylococcus aureus CCARM 3696 by colony count assay incubated with trypsin for 10 mins; assay type: functional, organism-based
How it was run: (§3)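 Peptide (20 μg) was incubated at 37°C with 50 nM trypsin in 100 μl of 10 mM sodium phosphate, then heated 10 min at 80°C and cooled. MRSA (100 μl, 2 × 10^7 CFU/ml) was added for 5 min. Aliquots were plated on TSA (1.5% agarose, 3% TSB in NaP) and counted after overnight growth at 37°C. Read-out was CFU/ml; repeated three times on different days.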

Staphylococcus aureus [3] = assay: Antimicrobial activity against methicillin-resistant Staphylococcus aureus CCARM 3696 by colony count assay incubated with trypsin for 20 mins; assay type: functional, organism-based; how it was run: as §3
Staphylococcus aureus [4] = assay: Antimicrobial activity against methicillin-resistant Staphylococcus aureus CCARM 3696 by colony count assay incubated with trypsin for 1 hr; assay type: functional, organism-based; how it was run: as §3
Staphylococcus aureus [5] = assay: Antimicrobial activity against methicillin-resistant Staphylococcus aureus CCARM 3696 by radial diffusion assay incubated with trypsin; assay type: functional, organism-based
Staphylococcus aureus [6] = assay: Antimicrobial activity against methicillin-resistant Staphylococcus aureus CCARM 3696 by radial diffusion assay incubated with chymotrypsin for 1 hr; assay type: functional, organism-based
Staphylococcus aureus [7] = assay: Antimicrobial activity against methicillin-resistant Staphylococcus aureus CCARM 3696 by radial diffusion assay incubated with matrix metalloprotease 7 for 1 hr; assay type: functional, organism-based
Staphylococcus aureus [8] = assay: Antimicrobial activity against methicillin-resistant Staphylococcus aureus CCARM 3696 by radial diffusion assay incubated with Pseudomonas aeruginosa Culture supernatant for 1 hr; assay type: functional, organism-based
Staphylococcus aureus [9] = assay: Antimicrobial activity against methicillin-resistant Staphylococcus aureus CCARM 3696 by radial diffusion assay incubated with Staphylococcus aureus Culture supernatant for 1 hr; assay type: functional, organism-based
Staphylococcus aureus [10] = assay: Antimicrobial activity against methicillin-resistant Staphylococcus aureus CCARM 3696 by radial diffusion assay incubated with chymotrypsin; assay type: functional, organism-based
Staphylococcus aureus [11] = assay: Antimicrobial activity against methicillin-resistant Staphylococcus aureus CCARM 3696 by radial diffusion assay incubated with human wound fluid for 1 hr; assay type: functional, organism-based
Staphylococcus aureus [12] = assay: Antimicrobial activity against methicillin-resistant Staphylococcus aureus CCARM 3696 by radial diffusion assay incubated with human wound fluid for 4 hrs; assay type: functional, organism-based
Staphylococcus aureus [13] = assay: Antimicrobial activity against methicillin-resistant Staphylococcus aureus CCARM 3696 by radial diffusion assay incubated with matrix metalloprotease 7 for 5 mins; assay type: functional, organism-based

| SMILES | MIC (Staphylococcus aureus [1]) | MIC (Bacillus subtilis) | MIC (Micrococcus luteus) | MIC (Enterococcus faecium) | MIC (Listeria monocytogenes) | MIC (Pseudomonas aeruginosa) | MIC (Escherichia coli) | MIC (Klebsiella oxytoca) | MIC (Citrobacter freundii) | MIC (Salmonella enterica) | Activity (Staphylococcus aureus [2]) | Activity (Staphylococcus aureus [3]) | Activity (Staphylococcus aureus [4]) | Activity (Staphylococcus aureus [6]) | Activity (Staphylococcus aureus [7]) | Activity (Staphylococcus aureus [8]) | Activity (Staphylococcus aureus [9]) | Activity (Staphylococcus aureus [13]) | further results |
| --- | --- | --- | --- | --- | --- | --- | --- | --- | --- | --- | --- | --- | --- | --- | --- | --- | --- | --- | --- |
| CC(C)C[C@H](NC(=O)CNC(=O)[C@H](Cc1cnc[nH]1)NC(=O)[C@H](Cc1cnc[nH]1)NC(=O)[C@H](CC(C)C)NC(=O)[C@H](CC(C)C)NC(=O)[C@H](C)NC(=O)[C@H](CCCCN)NC(=O)[C@H](CCCCN)NC(=O)[C@H](Cc1c[nH]c2ccccc12)NC(=O)[C@@H](N)CCCCN)C(=O)N[C@@H](CC(N)=O)C(=O)N[C@@H](CSSC[C@H](NC(=O)[C@H](CC(N)=O)NC(=O)[C@H](CC(C)C)NC(=O)CNC(=O)[C@H](Cc1cnc[nH]1)NC(=O)[C@H](Cc1cnc[nH]1)NC(=O)[C@H](CC(C)C)NC(=O)[C@H](CC(C)C)NC(=O)[C@H](C)NC(=O)[C@H](CCCCN)NC(=O)[C@H](CCCCN)NC(=O)[C@H](Cc1c[nH]c2ccccc12)NC(=O)[C@@H](N)CCCCN)C(=O)N[C@@H](C)C(=O)N[C@@H](CCCCN)C(=O)NCC(=O)N[C@H](C(=O)N[C@@H](CC(C)C)C(=O)N[C@@H](C)C(=O)O)C(C)C)C(=O)N[C@@H](C)C(=O)N[C@@H](CCCCN)C(=O)NCC(=O)N[C@H](C(=O)N[C@@H](CC(C)C)C(=O)N[C@@H](C)C(N)=O)C(C)C (I: H-KWKKALLHHGLNCAKGVLA-NH2 / II: H-KWKKALLHHGLNCAKGVLA-OH; disulfide I:13-II:13) | 4 µg/mL (≈ 0.959 µM) | 2 µg/mL (≈ 0.479 µM) | 4 µg/mL (≈ 0.959 µM) | 2 µg/mL (≈ 0.479 µM) | 2 µg/mL (≈ 0.479 µM) | 4 µg/mL (≈ 0.959 µM) | 2 µg/mL (≈ 0.479 µM) | 2 µg/mL (≈ 0.479 µM) | 4 µg/mL (≈ 0.959 µM) | 2 µg/mL (≈ 0.479 µM) | inactive | inactive | Active | Active | Active | inactive | inactive | – | Activity (Staphylococcus aureus [5]): inactive |
| CC(C)C[C@H](NC(=O)CNC(=O)[C@H](Cc1cnc[nH]1)NC(=O)[C@H](Cc1cnc[nH]1)NC(=O)[C@H](CC(C)C)NC(=O)[C@H](CC(C)C)NC(=O)[C@H](C)NC(=O)[C@H](CC(N)=O)NC(=O)[C@H](CC(C)C)NC(=O)[C@H](Cc1c[nH]c2ccccc12)NC(=O)[C@@H](N)CCCCN)C(=O)N[C@@H](CC(N)=O)C(=O)N[C@@H](CSSC[C@H](NC(=O)[C@H](CC(N)=O)NC(=O)[C@H](CC(C)C)NC(=O)CNC(=O)[C@H](Cc1cnc[nH]1)NC(=O)[C@H](Cc1cnc[nH]1)NC(=O)[C@H](CC(C)C)NC(=O)[C@H](CC(C)C)NC(=O)[C@H](C)NC(=O)[C@H](CC(N)=O)NC(=O)[C@H](CC(C)C)NC(=O)[C@H](Cc1c[nH]c2ccccc12)NC(=O)[C@@H](N)CCCCN)C(=O)N[C@@H](C)C(=O)N[C@@H](CCCCN)C(=O)NCC(=O)N[C@H](C(=O)N[C@@H](CC(C)C)C(=O)N[C@@H](C)C(N)=O)C(C)C)C(=O)N[C@@H](C)C(=O)N[C@@H](CCCCN)C(=O)NCC(=O)N[C@H](C(=O)N[C@@H](CC(C)C)C(=O)N[C@@H](C)C(N)=O)C(C)C (I: H-KWLNALLHHGLNCAKGVLA-NH2 / II: H-KWLNALLHHGLNCAKGVLA-NH2; disulfide I:13-II:13) | 4 µg/mL (≈ 0.973 µM) | 2 µg/mL (≈ 0.486 µM) | 4 µg/mL (≈ 0.973 µM) | 2 µg/mL (≈ 0.486 µM) | 4 µg/mL (≈ 0.973 µM) | 4 µg/mL (≈ 0.973 µM) | 4 µg/mL (≈ 0.973 µM) | 4 µg/mL (≈ 0.973 µM) | 4 µg/mL (≈ 0.973 µM) | 4 µg/mL (≈ 0.973 µM) | – | – | – | Active | Active | Active | Active | – | Activity (Staphylococcus aureus [10]): Active; Activity (Staphylococcus aureus [11]): Active; Activity (Staphylococcus aureus [12]): Active |
| CC[C@H](C)[C@H](NC(=O)[C@H](CCCCN)NC(=O)[C@H](CCC(=O)O)NC(=O)[C@H](CCCCN)NC(=O)[C@H](CO)NC(=O)[C@H](CCCCN)NC(=O)[C@H](CCCNC(=N)N)NC(=O)[C@H](Cc1ccccc1)NC(=O)[C@H](Cc1ccccc1)NC(=O)[C@H](CC(=O)O)NC(=O)CNC(=O)[C@H](CC(C)C)NC(=O)[C@@H](N)CC(C)C)C(=O)NCC(=O)N[C@@H](CCCCN)C(=O)N[C@@H](CCC(=O)O)C(=O)N[C@@H](Cc1ccccc1)C(=O)N[C@@H](CCCCN)C(=O)N[C@@H](CCCNC(=N)N)C(=O)N[C@H](C(=O)N[C@H](C(=O)N[C@@H](CCC(N)=O)C(=O)N[C@@H](CCCNC(=N)N)C(=O)N[C@H](C(=O)N[C@@H](CCCCN)C(=O)N[C@@H](CC(=O)O)C(=O)N[C@@H](Cc1ccccc1)C(=O)N[C@@H](CC(C)C)C(=O)N[C@@H](CCCNC(=N)N)C(=O)N[C@@H](CC(N)=O)C(=O)N[C@@H](CC(C)C)C(=O)N[C@H](C(=O)N1CCC[C@H]1C(=O)N[C@@H](CCCNC(=N)N)C(=O)N[C@H](C(=O)N[C@@H](CCC(=O)O)C(=O)N[C@@H](CO)C(=O)O)[C@@H](C)O)C(C)C)[C@@H](C)CC)C(C)C)[C@@H](C)CC [CATHELICIDIN] | > 64 µg/mL | 8 µg/mL (≈ 1.78 µM) | > 64 µg/mL | 32 µg/mL (≈ 7.12 µM) | 32 µg/mL (≈ 7.12 µM) | > 64 µg/mL | 32 µg/mL (≈ 7.12 µM) | > 64 µg/mL | 64 µg/mL (≈ 14.2 µM) | > 64 µg/mL | inactive | inactive | Active | – | – | inactive | inactive | inactive | – |
| CC[C@H](C)[C@H](NC(=O)CN)C(=O)NCC(=O)N[C@@H](CCCCN)C(=O)N[C@@H](Cc1ccccc1)C(=O)N[C@@H](CC(C)C)C(=O)N[C@@H](CCCCN)C(=O)N[C@@H](CCCCN)C(=O)N[C@@H](C)C(=O)N[C@@H](CCCCN)C(=O)N[C@@H](CCCCN)C(=O)N[C@@H](Cc1ccccc1)C(=O)NCC(=O)N[C@@H](CCCCN)C(=O)N[C@@H](C)C(=O)N[C@@H](Cc1ccccc1)C(=O)N[C@H](C(=O)N[C@@H](CCCCN)C(=O)N[C@H](C(=O)N[C@@H](CC(C)C)C(=O)N[C@@H](CCCCN)C(=O)N[C@@H](CCCCN)C(N)=O)[C@@H](C)CC)C(C)C [PEXIGANAN] (H-GIGKFLKKAKKFGKAFVKILKK-NH2) | 16 µg/mL (≈ 6.46 µM) | 4 µg/mL (≈ 1.61 µM) | 8 µg/mL (≈ 3.23 µM) | 8 µg/mL (≈ 3.23 µM) | 16 µg/mL (≈ 6.46 µM) | 8 µg/mL (≈ 3.23 µM) | 4 µg/mL (≈ 1.61 µM) | 8 µg/mL (≈ 3.23 µM) | 8 µg/mL (≈ 3.23 µM) | 8 µg/mL (≈ 3.23 µM) | inactive | inactive | Active | – | – | inactive | inactive | inactive | – |
